# According to ChEMBL document CHEMBL4765238, “Structure-Based Discovery and Optimization of Benzo[ d]isoxazole Derivatives as Potent and Selective BET Inhibitors for Potential Treatment of Castration-Resistant Prostate Cancer (CRPC)” (J Med Chem, 2018):
# The source made the active and inactive calls. The calls are words filed in the database; no cut-off is given here.
# Tests used:
# [1] = biological target: T1, Bromodomain-containing protein 4 (Homo sapiens, UniProt O60885); assay: Binding affinity to human recombinant His6-tagged BRD4 bromodomain 1 (N44 to E168 residues) expressed in Escherichia coli BL21 (DE3) cells assessed as change in entropy incubated for 1 hr by isothermal titration calorimetry
# [2] = biological target: T1, Bromodomain-containing protein 4; assay: Binding affinity to human recombinant His6-tagged BRD4 bromodomain 1 (N44 to E168 residues) expressed in Escherichia coli BL21 (DE3) cells assessed as change in enthalpy incubated for 1 hr by isothermal titration calorimetry
# [3] = biological target: Bromodomain-containing protein 2 (Homo sapiens) (UniProt P25440); assay: Binding affinity to human recombinant His6-tagged BRD2 bromodomain 1 (K77 to N194 residues) expressed in Escherichia coli BL21 (DE3) cells assessed as change in melting temperature at 200 uM incubated for 30 mins by SYPRO orange dye based thermal shift assay
# Procedure, shortened: (§1)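 Thermal shift assay measuring change in melting temperature of each isolated bromodomain module in the presence of compound versus without.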
# [4] = biological target: Bromodomain testis-specific protein (Homo sapiens) (UniProt Q58F21); assay: Binding affinity to human recombinant His6-tagged BRDT bromodomain 1 (N21 to E137 residues) expressed in Escherichia coli BL21 (DE3) cells assessed as change in melting temperature at 200 uM incubated for 30 mins by SYPRO orange dye based thermal shift assay; procedure, shortened: as §1
# [5] = biological target: T2, Bromodomain-containing protein 9 (Homo sapiens) (UniProt Q9H8M2); assay: Binding affinity to human recombinant His6-tagged BRD9 (L14 to Q134 residues) expressed in Escherichia coli BL21 (DE3) cells assessed as change in melting temperature at 200 uM incubated for 30 mins by SYPRO orange dye based thermal shift assay; procedure, shortened: as §1
# T2 sequence (whole entry): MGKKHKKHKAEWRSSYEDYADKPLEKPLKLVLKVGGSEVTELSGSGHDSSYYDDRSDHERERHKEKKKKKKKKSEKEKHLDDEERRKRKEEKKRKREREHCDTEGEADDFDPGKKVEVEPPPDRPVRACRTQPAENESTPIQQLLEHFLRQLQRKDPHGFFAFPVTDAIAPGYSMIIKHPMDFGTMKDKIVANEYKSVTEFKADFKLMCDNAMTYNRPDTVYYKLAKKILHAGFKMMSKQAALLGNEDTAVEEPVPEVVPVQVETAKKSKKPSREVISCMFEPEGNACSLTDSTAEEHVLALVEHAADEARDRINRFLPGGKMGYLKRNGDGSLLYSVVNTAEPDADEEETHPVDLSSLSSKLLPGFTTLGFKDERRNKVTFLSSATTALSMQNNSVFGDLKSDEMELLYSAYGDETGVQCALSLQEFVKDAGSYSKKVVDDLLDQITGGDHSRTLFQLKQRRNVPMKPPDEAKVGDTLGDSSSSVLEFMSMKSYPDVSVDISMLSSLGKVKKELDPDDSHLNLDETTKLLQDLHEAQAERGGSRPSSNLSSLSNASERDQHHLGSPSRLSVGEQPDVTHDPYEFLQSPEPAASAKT
# [6] = biological target: Transcription initiation factor TFIID subunit 1 (Homo sapiens) (UniProt P21675); assay: Binding affinity to human recombinant His6-tagged TAF1 bromodomain 1 (R1377 to D1503 residues) expressed in Escherichia coli BL21 (DE3) cells assessed as change in melting temperature at 200 uM incubated for 30 mins by SYPRO orange dye based thermal shift assay; procedure, shortened: as §1
# VCaP = assay: Antiproliferative activity against AR-positive human VCaP cells assessed as reduction in cell viability incubated for 144 hrs by cell-titer glo assay; assay type: functional, cell-based
# Procedure, shortened: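 Prostate cancer cells treated across a concentration range; viability read by CellTiter-Glo luminescence; experiments in triplicate; IC50 derived from the dose–response curves.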
# DU-145 = assay: Antiproliferative activity against AR-negative human DU-145 cells assessed as reduction in cell viability incubated for 72 hrs by cell-titer glo assay; assay type: functional, cell-based; settings: DU-145, 72 h
# MV4-11 = assay: Antiproliferative activity against human MV4-11 cells assessed as reduction in cell viability incubated for 120 hrs by cell-titer glo assay; assay type: functional, cell-based; settings: MV4-11, 120 h
# HT-29 = assay: Antiproliferative activity against human HT-29 cells assessed as reduction in cell viability incubated for 120 hrs by cell-titer glo assay; assay type: functional, cell-based; settings: HT-29, 120 h
# HFL1 = assay: Cytotoxicity against human HFL1 cells assessed as reduction in cell viability incubated for 72 hrs by cell-titer glo assay; assay type: cell-based; settings: HFL1, 72 h
# LNCaP [7] = assay: Inhibition of BET bromodomain in human LNCaP cells assessed as suppression of PSA mRNA expression at 5 uM incubated for 48 hrs by SYBR green dye based qRT-PCR analysis; assay type: cell-based
# Procedure, shortened: (§2)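 LNCaP or VCaP cells exposed to vehicle (DMSO) or compound at 5 µM for 48 h; mRNA levels measured by qRT-PCR; mean ± s.e.m., n = 3; two-tailed Student's t-test.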
# LNCaP [8] = assay: Inhibition of BET bromodomain in human LNCaP cells assessed as suppression of TMPRSS2 mRNA expression at 5 uM incubated for 48 hrs by SYBR green dye based qRT-PCR analysis; assay type: cell-based; procedure, shortened: as §2
# 22Rv1 = assay: Inhibition of BET bromodomain in human 22Rv1 cells assessed as suppression of full-length androgen receptor protein expression at 1 to 16 uM incubated for 48 hrs by western blot analysis; assay type: cell-based; settings: dose 1-16 µM
# [9] = AUC in Sprague-Dawley rat at 2 mg/kg, iv by LC/MS analysis; assay type: ADME, organism-based; parameters: dose 2 mg/kg; settings: in vivo
# Procedure, shortened: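 Sprague-Dawley rats dosed iv at 2 mg/kg (a separate oral arm received 10 mg/kg); plasma exposure parameters derived from the concentration–time profile.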
# LNCaP C4-2B [10] = assay: Antitumor activity against human LNCaP C4-2B cells xenografted in CB17/IcrHSD-Prkdc-SCID mouse assessed as tumor growth inhibition at 50 mg/kg, ip administered 5 times per week for 25 days by caliper analysis; assay type: functional; settings: 600 h, time 25 day, read-out: TGI
# Procedure, shortened: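 C4-2B cells xenografted in mice; once tumours reached about 100 mm3, mice were randomized and given vehicle or compound at 50 mg/kg i.p. five times per week for 25 days; tumour volume (mean ± s.e.m.) and body weight tracked.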
# LNCaP C4-2B [11] = assay: Inhibition of colony formation in human LNCaP C4-2B cells at 0.5 uM incubated for 14 days by crystal violet staining based assay; assay type: functional, cell-based; settings: time 14.0 day
# Procedure, shortened: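 C4-2B cells cultured with vehicle (DMSO) or compound at 0.5, 1.0 or 2.0 μM for 14 days, then colonies stained and counted against vehicle.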
# [12] = Toxicity in CB17/IcrHSD-Prkdc-SCID mouse xenografted with human LNCaP C4-2B cells assessed as effect on body weight at 50 mg/kg, ip administered 5 times per week for 25 days; assay type: organism-based; settings: in vivo, 600 h, time 25 day
# Procedure, shortened: (§3)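 C4-2B xenograft mice randomized once tumors reached about 100 mm3. Vehicle or compound given i.p. at 50 mg/kg, five times per week, over a 25-day treatment period. Tolerability judged from body weight, tracked across treatment days, and from general behaviour.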
# [13] = Toxicity in CB17/IcrHSD-Prkdc-SCID mouse xenografted with human LNCaP C4-2B cells assessed as effect on animal behaviour at 50 mg/kg, ip administered 5 times per week for 25 days; assay type: organism-based; settings: in vivo, 600 h, time 25 day; procedure, shortened: as §3
# Transcription initiation factor TFIID subunit 1 (Homo sapiens), sequence (P21675 whole entry, the tested form may be a part): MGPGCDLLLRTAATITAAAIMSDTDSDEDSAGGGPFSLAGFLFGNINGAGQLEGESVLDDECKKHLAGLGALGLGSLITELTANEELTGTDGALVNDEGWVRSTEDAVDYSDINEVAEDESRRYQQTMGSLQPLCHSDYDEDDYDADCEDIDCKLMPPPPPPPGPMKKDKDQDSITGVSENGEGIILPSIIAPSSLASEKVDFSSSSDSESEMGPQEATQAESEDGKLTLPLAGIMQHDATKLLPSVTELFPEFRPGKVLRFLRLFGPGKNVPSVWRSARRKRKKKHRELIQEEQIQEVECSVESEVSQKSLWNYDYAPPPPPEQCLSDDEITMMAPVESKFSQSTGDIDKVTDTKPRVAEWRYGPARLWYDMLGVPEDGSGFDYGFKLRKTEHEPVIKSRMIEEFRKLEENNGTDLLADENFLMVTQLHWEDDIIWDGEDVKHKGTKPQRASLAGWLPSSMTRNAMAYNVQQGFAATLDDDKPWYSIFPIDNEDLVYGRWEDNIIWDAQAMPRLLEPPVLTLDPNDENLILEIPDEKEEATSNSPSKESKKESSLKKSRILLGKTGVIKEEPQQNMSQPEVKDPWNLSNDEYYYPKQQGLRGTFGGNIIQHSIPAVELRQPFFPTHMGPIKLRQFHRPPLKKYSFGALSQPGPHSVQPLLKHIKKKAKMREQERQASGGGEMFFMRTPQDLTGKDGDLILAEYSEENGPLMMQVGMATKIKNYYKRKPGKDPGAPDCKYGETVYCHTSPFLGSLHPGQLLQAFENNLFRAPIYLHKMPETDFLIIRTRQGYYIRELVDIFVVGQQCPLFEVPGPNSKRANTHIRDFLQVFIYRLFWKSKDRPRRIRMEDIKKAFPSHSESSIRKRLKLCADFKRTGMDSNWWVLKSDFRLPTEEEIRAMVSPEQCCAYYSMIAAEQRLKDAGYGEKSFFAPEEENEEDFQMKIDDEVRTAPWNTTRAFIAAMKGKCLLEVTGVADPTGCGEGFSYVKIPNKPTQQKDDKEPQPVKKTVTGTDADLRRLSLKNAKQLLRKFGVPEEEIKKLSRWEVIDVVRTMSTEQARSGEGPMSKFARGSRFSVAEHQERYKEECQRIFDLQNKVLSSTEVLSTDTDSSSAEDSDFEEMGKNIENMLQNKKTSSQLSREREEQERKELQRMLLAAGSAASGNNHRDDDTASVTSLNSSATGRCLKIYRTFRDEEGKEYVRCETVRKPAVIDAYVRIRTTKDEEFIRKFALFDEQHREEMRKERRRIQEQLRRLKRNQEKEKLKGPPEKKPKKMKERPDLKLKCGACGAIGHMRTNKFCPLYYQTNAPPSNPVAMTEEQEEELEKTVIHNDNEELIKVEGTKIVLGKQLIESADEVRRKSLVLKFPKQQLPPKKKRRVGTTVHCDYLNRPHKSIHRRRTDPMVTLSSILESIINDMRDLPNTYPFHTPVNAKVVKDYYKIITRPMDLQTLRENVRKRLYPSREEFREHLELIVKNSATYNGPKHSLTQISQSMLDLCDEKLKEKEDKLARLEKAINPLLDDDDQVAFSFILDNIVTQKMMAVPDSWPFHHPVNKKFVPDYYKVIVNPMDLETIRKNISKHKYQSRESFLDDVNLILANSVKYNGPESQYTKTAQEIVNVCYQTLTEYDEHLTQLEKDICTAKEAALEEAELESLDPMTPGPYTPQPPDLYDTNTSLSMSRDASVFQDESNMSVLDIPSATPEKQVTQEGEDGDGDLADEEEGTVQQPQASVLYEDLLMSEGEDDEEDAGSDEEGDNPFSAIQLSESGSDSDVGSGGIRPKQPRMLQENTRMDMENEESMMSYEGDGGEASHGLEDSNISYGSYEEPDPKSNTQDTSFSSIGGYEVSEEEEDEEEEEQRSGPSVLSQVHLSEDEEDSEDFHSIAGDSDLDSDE
# Bromodomain-containing protein 2 (Homo sapiens), sequence (P25440 whole entry, looked up, the tested form may be a part): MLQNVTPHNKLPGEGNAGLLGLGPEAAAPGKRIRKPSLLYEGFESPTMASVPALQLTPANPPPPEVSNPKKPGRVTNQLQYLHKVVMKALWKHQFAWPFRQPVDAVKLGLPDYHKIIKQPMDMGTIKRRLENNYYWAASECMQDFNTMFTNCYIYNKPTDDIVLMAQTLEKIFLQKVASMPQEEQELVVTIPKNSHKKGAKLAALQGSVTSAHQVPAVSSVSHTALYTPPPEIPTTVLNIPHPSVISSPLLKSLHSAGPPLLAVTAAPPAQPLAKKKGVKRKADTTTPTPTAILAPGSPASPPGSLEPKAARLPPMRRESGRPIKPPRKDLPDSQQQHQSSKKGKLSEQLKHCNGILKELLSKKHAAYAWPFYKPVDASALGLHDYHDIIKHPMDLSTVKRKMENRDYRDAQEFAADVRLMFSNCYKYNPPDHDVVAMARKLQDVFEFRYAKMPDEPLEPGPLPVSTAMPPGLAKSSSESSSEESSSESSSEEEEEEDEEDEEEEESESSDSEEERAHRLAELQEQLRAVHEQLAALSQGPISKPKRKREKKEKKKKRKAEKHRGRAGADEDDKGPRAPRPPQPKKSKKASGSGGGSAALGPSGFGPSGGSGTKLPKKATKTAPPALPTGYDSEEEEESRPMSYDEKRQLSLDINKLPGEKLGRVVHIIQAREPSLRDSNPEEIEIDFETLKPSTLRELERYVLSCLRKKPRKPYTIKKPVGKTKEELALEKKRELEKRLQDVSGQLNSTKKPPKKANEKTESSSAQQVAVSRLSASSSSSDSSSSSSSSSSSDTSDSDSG
TdeltaS [1] [kcal/mol],deltaH [2] [kcal/mol],ΔTm [3] [°C],ΔTm [4] [°C],ΔTm [5] [°C],ΔTm [6] [°C],IC50 (VCaP) [nM],IC50 (DU-145) [nM],IC50 (MV4-11) [nM],IC50 (HT-29) [nM],AUC [9] [ng·h/mL],SMILES,IC50 (HFL1) [nM],inhibition (LNCaP [7]),inhibition (LNCaP [8]),inhibition (22Rv1),inhibition in vivo at 50 mg/kg (LNCaP C4-2B [10]) [%],inhibition (LNCaP C4-2B [11]),Activity [12],Activity [13]
-2.5,-12.2,5.3,5.6,-0.9,0.1,630,> 6000,400,400,1170,COc1cc2onc(C)c2cc1NS(=O)(=O)c1cc(Br)ccc1OC,18200,Active,Active,Active,70,Active,Non-Toxic,Non-Toxic
-6,-15.3,5.3,5.1,-0.8,-0.1,3020,,,,,CNc1cc2onc(C)c2cc1NS(=O)(=O)c1cc(Br)ccc1OC,,,,,,,,
-2.2,-11.9,6.3,3.6,-0.8,-0.9,290,> 6000,400,400,881,Cc1noc2ccc(-c3nc4ccc(N5CCOC[C@@H]5C)cc4n3CC3CCCCC3)cc12,15900,Active,Active,Active,51,Active,Non-Toxic,Non-Toxic
-1.4,-10.7,6,4.2,-0.9,-0.6,500,,,,,Cc1noc2c(Br)cc(-c3nc4ccc(N5CCOCC5)cc4n3CC3CCCCC3)cc12,,,,,,,,
